In ChEMBL document CHEMBL4251662, “Alkyl indole-based cannabinoid type 2 receptor tools: Exploration of linker and fluorophore attachment” (Eur J Med Chem, 2018):
pEC50, pKi: −log10 of the molar value. The source made the active and inactive calls. The calls are words filed in the database; no cut-off is given here.

What was measured:
Cannabinoid receptor 1 [1] = biological target: T1, Cannabinoid receptor 1 (Homo sapiens, UniProt P21554); experiment: Agonist activity at N-terminal HA-tagged human CB1 receptor expressed in HEK293 cells transfected with YFP-Epac-RLuc assessed as decrease in forskolin-stimulated cAMP level by BRET assay relative to control; assay type: functional, cell-based
T1 sequence (P21554 whole entry): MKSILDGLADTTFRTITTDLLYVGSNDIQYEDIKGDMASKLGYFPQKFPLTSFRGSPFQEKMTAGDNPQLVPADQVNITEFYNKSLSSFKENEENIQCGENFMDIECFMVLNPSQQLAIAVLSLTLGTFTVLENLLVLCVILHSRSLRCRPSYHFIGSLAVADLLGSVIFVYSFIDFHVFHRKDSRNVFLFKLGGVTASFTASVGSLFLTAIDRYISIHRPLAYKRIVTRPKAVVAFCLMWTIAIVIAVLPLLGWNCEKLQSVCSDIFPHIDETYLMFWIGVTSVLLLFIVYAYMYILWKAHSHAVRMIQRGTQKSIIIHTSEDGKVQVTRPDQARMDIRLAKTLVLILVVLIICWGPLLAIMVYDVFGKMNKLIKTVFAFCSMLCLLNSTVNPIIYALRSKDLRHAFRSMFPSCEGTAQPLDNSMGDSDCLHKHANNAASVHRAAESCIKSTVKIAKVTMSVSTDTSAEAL
Procedure, shortened: (§1)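 BRET cAMP biosensor read-out in HEK293 cells expressing HA-tagged human CB1 or CB2, with forskolin stimulation (5 µM). Concentration-response curves; area-under-curve values normalised to forskolin alone = 100% and basal = 0%. EC50 taken for agonists and IC50 for inverse agonists. Mean of at least three independent experiments, each point in duplicate.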

Cannabinoid receptor 1 [2] = biological target: T1, Cannabinoid receptor 1; experiment: Agonist activity at N-terminal HA-tagged human CB1 receptor expressed in HEK293 cells transfected with YFP-Epac-RLuc assessed as decrease in forskolin-stimulated cAMP level at 10 uM by BRET assay; assay type: functional, cell-based
Procedure, shortened: (§2)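 Single-concentration screen at 10 µM in CB receptor-expressing HEK293 cells, run with and without CP55,940 as reference agonist. Forskolin-stimulated cAMP read by BRET biosensor. A fall in cAMP is scored as agonism and a rise as inverse agonism.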

Cannabinoid receptor 2 [3] = biological target: T2, Cannabinoid receptor 2 (Homo sapiens, UniProt P34972); experiment: Agonist activity at N-terminal HA-tagged human CB2 receptor expressed in HEK293 cells transfected with YFP-Epac-RLuc assessed as decrease in forskolin-stimulated cAMP level by BRET assay relative to control; assay type: functional, cell-based; procedure, shortened: as §1
T2 sequence (P34972 whole entry): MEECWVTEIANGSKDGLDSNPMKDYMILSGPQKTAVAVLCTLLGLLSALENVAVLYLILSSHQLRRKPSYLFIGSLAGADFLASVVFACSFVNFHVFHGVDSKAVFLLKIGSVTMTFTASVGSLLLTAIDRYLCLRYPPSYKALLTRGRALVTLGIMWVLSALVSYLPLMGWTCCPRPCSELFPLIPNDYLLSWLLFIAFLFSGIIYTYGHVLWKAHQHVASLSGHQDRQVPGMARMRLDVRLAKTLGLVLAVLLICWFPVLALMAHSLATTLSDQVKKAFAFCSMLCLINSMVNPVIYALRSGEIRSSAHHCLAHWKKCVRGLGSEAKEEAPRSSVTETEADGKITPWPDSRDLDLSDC

Cannabinoid receptor 2 [4] = biological target: T2, Cannabinoid receptor 2; experiment: Agonist activity at N-terminal HA-tagged human CB2 receptor expressed in HEK293 cells transfected with YFP-Epac-RLuc assessed as decrease in forskolin-stimulated cAMP level by BRET assay; assay type: functional, cell-based; procedure, shortened: as §1
HEK293 [5] = experiment: Effect on forskolin-stimulated cAMP level in HEK293 cells at 10 uM by BRET assay relative to control; assay type: ADME, cell-based; conditions: human, hek293, 10 µM
Procedure, shortened: (§3)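 Wild-type HEK293 cells lacking transfected receptor, tested at 10 µM and 1 µM. Forskolin-stimulated cAMP measured by BRET as a check that responses are receptor-mediated.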

Cannabinoid receptor 2 [6] = biological target: T2, Cannabinoid receptor 2; experiment: Displacement of [3H]CP55,940 from N-terminal HA-tagged human CB2 receptor expressed in HEK293 cell membranes at 10 uM after 1 hr by microbeta scintillation counting method relative to control
Procedure, shortened: (§4)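 Single-point competition screen against [3H]CP55,940 in HEK293 cells over-expressing 3HA-tagged hCB2 or hCB1. Compounds giving more than 50% displacement went on to full concentration-response curves.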

Cannabinoid receptor 2 [7] = biological target: T2, Cannabinoid receptor 2; experiment: Displacement of [3H]CP55,940 from N-terminal HA-tagged human CB2 receptor expressed in HEK293 cell membranes after 1 hr by microbeta scintillation counting method; conditions: read-out: Ki
Cannabinoid receptor 2 [8] = biological target: T2, Cannabinoid receptor 2; experiment: Agonist activity at N-terminal HA-tagged human CB2 receptor expressed in HEK293 cells transfected with YFP-Epac-RLuc assessed as decrease in forskolin-stimulated cAMP level at 10 uM by BRET assay; assay type: functional, cell-based; procedure, shortened: as §2
HEK293 [9] = experiment: Effect on forskolin-stimulated cAMP level in HEK293 cells at 1 uM by BRET assay relative to control; assay type: ADME, cell-based; conditions: human, hek293, 1 µM; procedure, shortened: as §3
Cannabinoid receptor 1 [10] = biological target: T1, Cannabinoid receptor 1; experiment: Displacement of [3H]CP55,940 from N-terminal HA-tagged human CB1 receptor expressed in HEK293 cell membranes after 1 hr by microbeta scintillation counting method; conditions: read-out: Ki
Cannabinoid receptor 1 [11] = biological target: T1, Cannabinoid receptor 1; experiment: Displacement of [3H]CP55,940 from N-terminal HA-tagged human CB1 receptor expressed in HEK293 cell membranes at 10 uM after 1 hr by microbeta scintillation counting method relative to control; procedure, shortened: as §4
[12] = biological target: Proprotein convertase subtilisin/kexin type 9 (Homo sapiens) (UniProt Q8NBP7); experiment: Inhibition of PCSK9 (unknown origin)
Chain of Proprotein convertase subtilisin/kexin type 9 (Homo sapiens) (Q8NBP7 31-152 limits assumed): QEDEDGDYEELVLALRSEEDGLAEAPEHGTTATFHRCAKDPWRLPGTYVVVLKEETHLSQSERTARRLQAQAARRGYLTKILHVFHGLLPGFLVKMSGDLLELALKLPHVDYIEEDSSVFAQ
Chain of Proprotein convertase subtilisin/kexin type 9 (Homo sapiens) (Q8NBP7 153-692 limits assumed): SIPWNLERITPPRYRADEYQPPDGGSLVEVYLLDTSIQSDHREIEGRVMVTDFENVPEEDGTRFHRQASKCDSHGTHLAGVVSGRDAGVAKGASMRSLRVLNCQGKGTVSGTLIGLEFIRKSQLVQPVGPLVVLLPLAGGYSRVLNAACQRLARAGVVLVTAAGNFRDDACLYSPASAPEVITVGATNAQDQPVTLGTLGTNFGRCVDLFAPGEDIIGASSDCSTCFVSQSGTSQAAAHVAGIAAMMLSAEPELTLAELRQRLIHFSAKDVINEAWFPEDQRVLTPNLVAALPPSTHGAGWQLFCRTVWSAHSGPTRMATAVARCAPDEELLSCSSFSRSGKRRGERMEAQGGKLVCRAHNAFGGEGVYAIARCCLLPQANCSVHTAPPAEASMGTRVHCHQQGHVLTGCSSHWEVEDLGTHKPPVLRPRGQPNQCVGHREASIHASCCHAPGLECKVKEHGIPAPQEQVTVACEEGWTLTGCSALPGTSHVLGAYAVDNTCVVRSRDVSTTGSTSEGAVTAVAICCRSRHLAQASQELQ

[13] = biological target: T3, Free fatty acid receptor 4 (Homo sapiens) (UniProt Q5NUL3); experiment: Agonist activity at GPR120 (unknown origin); assay type: functional
T3 sequence (whole entry): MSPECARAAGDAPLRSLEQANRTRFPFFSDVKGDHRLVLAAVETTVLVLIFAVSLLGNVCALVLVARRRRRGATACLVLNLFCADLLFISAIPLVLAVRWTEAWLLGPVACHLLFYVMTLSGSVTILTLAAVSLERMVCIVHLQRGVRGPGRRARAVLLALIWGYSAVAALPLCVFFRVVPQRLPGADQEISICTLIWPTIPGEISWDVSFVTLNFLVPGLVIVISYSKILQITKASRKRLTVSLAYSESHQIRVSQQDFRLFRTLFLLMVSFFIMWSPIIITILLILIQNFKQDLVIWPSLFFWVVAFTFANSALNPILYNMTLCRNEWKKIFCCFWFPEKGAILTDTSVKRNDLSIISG

[14] = biological target: Interleukin-17A (Homo sapiens) (UniProt Q16552); experiment: Inhibition of IL-17 (unknown origin) assessed as disruption of IL-17 protein-protein interaction
Chain of Interleukin-17A (Homo sapiens) (Q16552 whole entry): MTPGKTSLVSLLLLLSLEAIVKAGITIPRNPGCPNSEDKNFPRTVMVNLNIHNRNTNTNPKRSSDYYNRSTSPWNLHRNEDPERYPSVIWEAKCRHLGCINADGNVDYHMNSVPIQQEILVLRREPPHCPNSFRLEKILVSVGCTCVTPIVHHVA

[15] = biological target: T4, Potassium voltage-gated channel subfamily KQT member 3 (Homo sapiens) (UniProt O43525); experiment: Agonist activity at KCNQ3 (unknown origin)
T4 sequence (whole entry): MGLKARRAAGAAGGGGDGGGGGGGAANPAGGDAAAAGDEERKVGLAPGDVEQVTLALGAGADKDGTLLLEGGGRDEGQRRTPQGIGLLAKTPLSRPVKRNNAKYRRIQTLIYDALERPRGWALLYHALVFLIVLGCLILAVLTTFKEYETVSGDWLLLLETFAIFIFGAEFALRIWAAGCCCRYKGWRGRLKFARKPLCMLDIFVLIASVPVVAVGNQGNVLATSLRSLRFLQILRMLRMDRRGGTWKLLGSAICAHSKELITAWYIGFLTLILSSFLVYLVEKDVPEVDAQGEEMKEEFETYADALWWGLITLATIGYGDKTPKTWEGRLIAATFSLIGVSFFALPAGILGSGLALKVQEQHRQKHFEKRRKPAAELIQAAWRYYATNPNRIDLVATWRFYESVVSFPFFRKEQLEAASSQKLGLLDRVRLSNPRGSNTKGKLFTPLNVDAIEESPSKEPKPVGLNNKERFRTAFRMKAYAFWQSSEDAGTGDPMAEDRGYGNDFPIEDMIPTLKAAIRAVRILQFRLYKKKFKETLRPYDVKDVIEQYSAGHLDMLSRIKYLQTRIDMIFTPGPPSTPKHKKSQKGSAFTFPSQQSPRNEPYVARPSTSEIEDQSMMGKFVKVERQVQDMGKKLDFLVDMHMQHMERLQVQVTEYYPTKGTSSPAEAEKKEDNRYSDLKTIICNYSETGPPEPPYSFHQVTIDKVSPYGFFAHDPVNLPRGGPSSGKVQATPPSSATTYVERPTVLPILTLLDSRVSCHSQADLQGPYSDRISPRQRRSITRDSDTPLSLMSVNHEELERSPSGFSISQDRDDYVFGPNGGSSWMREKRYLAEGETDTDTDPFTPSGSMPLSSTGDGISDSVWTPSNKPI

[16] = biological target: Potassium voltage-gated channel subfamily KQT member 2 (Homo sapiens) (UniProt O43526); experiment: Agonist activity at KCNQ2 (unknown origin)
Chain of Potassium voltage-gated channel subfamily KQT member 2 (Homo sapiens) (O43526 whole entry): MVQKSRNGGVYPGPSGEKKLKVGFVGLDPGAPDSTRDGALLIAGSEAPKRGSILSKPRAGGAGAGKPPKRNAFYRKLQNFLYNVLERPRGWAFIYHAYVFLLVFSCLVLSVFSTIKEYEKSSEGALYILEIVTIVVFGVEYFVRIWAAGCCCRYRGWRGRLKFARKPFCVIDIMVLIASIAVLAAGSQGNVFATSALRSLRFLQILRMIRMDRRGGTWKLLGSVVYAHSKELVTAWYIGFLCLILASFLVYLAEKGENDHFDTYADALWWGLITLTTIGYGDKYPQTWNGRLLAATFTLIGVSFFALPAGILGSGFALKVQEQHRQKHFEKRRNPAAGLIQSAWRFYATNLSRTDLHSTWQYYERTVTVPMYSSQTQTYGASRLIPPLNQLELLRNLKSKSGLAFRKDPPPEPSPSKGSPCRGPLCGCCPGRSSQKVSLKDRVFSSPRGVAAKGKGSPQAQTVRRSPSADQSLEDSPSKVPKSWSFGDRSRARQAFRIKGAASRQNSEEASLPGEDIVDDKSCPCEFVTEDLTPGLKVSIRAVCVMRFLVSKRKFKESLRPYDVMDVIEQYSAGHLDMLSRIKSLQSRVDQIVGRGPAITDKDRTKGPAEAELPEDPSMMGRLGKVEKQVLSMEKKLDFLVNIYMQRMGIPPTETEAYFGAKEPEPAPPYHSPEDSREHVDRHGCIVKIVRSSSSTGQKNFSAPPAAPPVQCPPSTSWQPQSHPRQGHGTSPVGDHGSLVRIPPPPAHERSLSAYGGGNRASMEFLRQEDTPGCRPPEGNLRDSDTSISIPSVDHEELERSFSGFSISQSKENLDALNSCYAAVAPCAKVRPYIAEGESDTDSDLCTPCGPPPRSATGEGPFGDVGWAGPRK

Leishmania donovani = experiment: Growth inhibition of Leishmania donovani; assay type: functional, organism-based
[17] = biological target: T5, Nicotinamide N-methyltransferase (Homo sapiens) (UniProt P40261); experiment: Inhibition of NNMT (unknown origin)
T5 sequence (whole entry): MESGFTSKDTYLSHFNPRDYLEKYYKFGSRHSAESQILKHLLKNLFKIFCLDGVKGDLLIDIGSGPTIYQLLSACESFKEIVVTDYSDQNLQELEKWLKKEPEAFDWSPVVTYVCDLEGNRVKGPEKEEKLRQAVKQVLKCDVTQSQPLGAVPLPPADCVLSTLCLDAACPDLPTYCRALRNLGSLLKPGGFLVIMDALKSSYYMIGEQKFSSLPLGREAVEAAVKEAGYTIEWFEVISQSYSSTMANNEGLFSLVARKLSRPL

| Structure (SMILES) | Emax (Cannabinoid receptor 1 [1]) [%] | Activity (Cannabinoid receptor 1 [2]) | Emax (Cannabinoid receptor 2 [3]) [%] | pEC50 (Cannabinoid receptor 2 [4]) | Activity (HEK293 [5]) [%] | inhibition (Cannabinoid receptor 2 [6]) [%] | pKi (Cannabinoid receptor 2 [7]) | Activity (Cannabinoid receptor 2 [8]) | Activity (HEK293 [9]) [%] | pKi (Cannabinoid receptor 1 [10]) | inhibition (Cannabinoid receptor 1 [11]) [%] | inhibition [12] | Activity [13] | inhibition [14] | Activity [15] | Activity [16] | growth inhibition (GI) (Leishmania donovani) | inhibition [17] |
| --- | --- | --- | --- | --- | --- | --- | --- | --- | --- | --- | --- | --- | --- | --- | --- | --- | --- | --- |
| COc1ccc(C(=O)c2cn(CC3CCOCC3)c3c(OCC(=O)O)cccc23)cc1 | 80.5 | Active | 84.9 | < 5.00 | 102.8 | > 50 | 6.24 | Active | 104.5 | < 5.00 | > 50 | – | – | – | – | – | – | – |
| COc1ccc(C(=O)c2cn(CC3CCOCC3)c3ccc(OCc4ccccc4)cc23)cc1 | – | – | – | – | – | – | – | – | – | – | – | inactive | inactive | inactive | inactive | inactive | inactive | inactive |
| COc1ccc(C(=O)c2cn(CC3CCOCC3)c3ccc(OCC(=O)O)cc23)cc1 | 60.4 | Active | 57.4 | 7.15 | 100.1 | > 50 | 5.78 | Active | 98.8 | < 5.00 | > 50 | – | – | – | – | – | – | – |
| COc1ccc(C(=O)c2cn(CC3CCOCC3)c3c(OCc4ccccc4)cccc23)cc1 | – | – | – | – | – | – | – | – | – | – | – | inactive | inactive | inactive | inactive | inactive | inactive | inactive |
| O=C(c1cccc2ccccc12)c1cn(CCN2CCOCC2)c2ccc(O)cc12 | 54.6 | Active | 77.4 | 8.06 | 118.7 | > 50 | 6.77 | Active | 101.9 | 5.55 | > 50 | – | – | – | – | – | – | – |
| COc1ccc(C(=O)c2cn(CC3CCOC3)c3ccc(OCc4ccccc4)cc23)cc1 (stereo unspecified) | – | – | – | – | – | – | – | – | – | – | – | inactive | inactive | inactive | inactive | inactive | inactive | inactive |
| COc1ccc(C(=O)c2cn(CCN3CCOCC3)c3ccc(O)cc23)cc1 | 70.4 | Active | 67.5 | 8.27 | 105.2 | > 50 | 6.13 | Active | 101.9 | < 5.00 | > 50 | – | – | – | – | – | – | – |
| O=C(c1cn(CCN2CCOCC2)c2ccc(O)cc12)C1CCCCC1 | 74.3 | Active | 74.1 | 7.73 | 105.1 | > 50 | 6.05 | Active | 105.9 | < 5.00 | > 50 | – | – | – | – | – | – | – |
| O=C(c1cccc2ccccc12)c1cn(CC2CCOCC2)c2ccc(OCc3ccccc3)cc12 | – | – | – | – | – | – | – | – | – | – | – | inactive | inactive | inactive | inactive | inactive | inactive | inactive |
| O=C(c1cccc2ccccc12)c1cn(CC2CCOCC2)c2ccc(O)cc12 | 52.4 | Active | 64.4 | 7.83 | 108.1 | > 50 | 6.56 | Active | 95 | 6.08 | > 50 | inactive | inactive | inactive | inactive | inactive | inactive | inactive |
